Results as given in ChEMBL document CHEMBL3603756, “Synthesis and apoptotic activity of new pyrazole derivatives in cancer cell lines” (2015).
Active and inactive are the calls of the source. No cut-off for these calls is given here.

Key:
THP-1 [1] = experiment: Cytotoxicity against human THP1 cells assessed as cell viability at 12.5 ug/ml incubated for 24 hrs by MTS assay; type: functional; conditions: THP-1, 24 h, read-out: Activity
Summary of the method: (§1)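 Cells were held at 37 °C, 5% CO2 in humid air. HEp-2 (5 x 10³/well) and HCT-8 (7 x 10³/well) grew in DMEM + 10% heat-inactivated FBS and got compound (binary dilutions) 24 h after seeding. THP-1 (5 x 10³ cells, RPMI-1640 + 10% FBS) were added directly to the dilutions. Exposure lasted 24 h. MTS (CellTiter 96 AQueous One) read-out was absorbance at 490 nm.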

THP-1 [2] = experiment: Cytotoxicity against human THP1 cells assessed as cell viability at 25 ug/ml incubated for 24 hrs by MTS assay; type: functional; conditions: THP-1, 24 h, read-out: Activity; summary of the method: as §1
THP-1 [3] = experiment: Cytotoxicity against human THP1 cells assessed as cell viability at 50 ug/ml incubated for 24 hrs by MTS assay; type: functional; conditions: THP-1, 24 h, read-out: Activity; summary of the method: as §1
[4] = Cytotoxicity against human HCT8 cells assessed as cell viability at 12.5 ug/ml incubated for 24 hrs by MTS assay; type: functional; conditions: HCT-8, 24 h, read-out: Activity; summary of the method: as §1
[5] = Cytotoxicity against human HCT8 cells assessed as cell viability at 25 ug/ml incubated for 24 hrs by MTS assay; type: functional; conditions: HCT-8, 24 h, read-out: Activity; summary of the method: as §1
[6] = Cytotoxicity against human HCT8 cells assessed as cell viability at 50 ug/ml incubated for 24 hrs by MTS assay; type: functional; conditions: HCT-8, 24 h, read-out: Activity; summary of the method: as §1
[7] = Cytotoxicity against human Hep2 cells assessed as cell viability at 12.5 ug/ml incubated for 24 hrs by MTS assay; type: functional; conditions: HEp-2, 24 h, read-out: Activity; summary of the method: as §1
[8] = Cytotoxicity against human Hep2 cells assessed as cell viability at 25 ug/ml incubated for 24 hrs by MTS assay; type: functional; conditions: HEp-2, 24 h, read-out: Activity; summary of the method: as §1
[9] = Cytotoxicity against human Hep2 cells assessed as cell viability at 50 ug/ml incubated for 24 hrs by MTS assay; type: functional; conditions: HEp-2, 24 h, read-out: Activity; summary of the method: as §1
HCT-8 [10] = experiment: Induction of apoptosis in human HCT8 cells assessed necrosis level at 50 ug/ml incubated for 24 hrs by annexin V-FITC and propidium iodide staining based flow cytometry (reference value: 1.12%); type: functional
HCT-8 [11] = experiment: Induction of apoptosis in human HCT8 cells assessed early apoptosis level at 50 ug/ml incubated for 24 hrs by annexin V-FITC and propidium iodide staining based flow cytometry (reference value: 0.75%); type: functional
HCT-8 [12] = experiment: Induction of apoptosis in human HCT8 cells assessed late apoptosis level at 50 ug/ml incubated for 24 hrs by annexin V-FITC and propidium iodide staining based flow cytometry (reference value: 4.8%); type: functional
HCT-8 [13] = experiment: Induction of apoptosis in human HCT8 cells assessed viable cells level at 50 ug/ml incubated for 24 hrs by annexin V-FITC and propidium iodide staining based flow cytometry (reference value: 93.3%); type: functional
HEp-2 [14] = experiment: Induction of cell cycle arrest in human Hep2 cells assessed accumulation at G2/M phase incubated for 24 hrs by propidium iodide staining based flow cytometry; type: functional
HEp-2 [15] = experiment: Induction of cell cycle arrest in human Hep2 cells assessed accumulation at G0/G1 phase at 10 ug/ml incubated for 24 hrs by propidium iodide staining based flow cytometry (reference value: 74.51%); type: functional
HEp-2 [16] = experiment: Induction of cell cycle arrest in human Hep2 cells assessed accumulation at G0/G1 phase at 50 ug/ml incubated for 24 hrs by propidium iodide staining based flow cytometry (reference value: 74.51%); type: functional
HEp-2 [17] = experiment: Induction of cell cycle arrest in human Hep2 cells assessed accumulation at S phase at 10 ug/ml incubated for 24 hrs by propidium iodide staining based flow cytometry (reference value: 21.06%); type: functional
HEp-2 [18] = experiment: Induction of cell cycle arrest in human Hep2 cells assessed accumulation at S phase at 50 ug/ml incubated for 24 hrs by propidium iodide staining based flow cytometry (reference value: 21.06%); type: functional
HEp-2 [19] = experiment: Induction of cell cycle arrest in human Hep2 cells assessed accumulation at G2/M phase at 10 ug/ml incubated for 24 hrs by propidium iodide staining based flow cytometry (reference value: 7.82%); type: functional
HEp-2 [20] = experiment: Induction of cell cycle arrest in human Hep2 cells assessed accumulation at G2/M phase at 50 ug/ml incubated for 24 hrs by propidium iodide staining based flow cytometry (reference value: 7.82%); type: functional
[21] = Reduction in PRKAA1 gene expression in human Hep2 cells at 10 ug/ml incubated for 24 hrs by real-time PCR method; type: functional, cell-based; conditions: HEp-2
Summary of the method: (§2)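 HEp-2 cells were treated 24 h at 10 or 50 µg/mL. Total RNA was extracted with Trizol, and 2 µg was reverse-transcribed. 50 ng cDNA went into TaqMan real-time PCR with beta-actin as endogenous control. Relative expression was calculated by the ∆∆CT method. Each experiment was run three times.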

[22] = Reduction in PRKAA1 gene expression in human Hep2 cells at 50 ug/ml incubated for 24 hrs by real-time PCR method; type: functional, cell-based; conditions: HEp-2; summary of the method: as §2
[23] = Reduction in PRKAA2 gene expression in human Hep2 cells at 10 ug/ml incubated for 24 hrs by real-time PCR method; type: functional, cell-based; conditions: HEp-2; summary of the method: as §2
[24] = Reduction in PRKAA2 gene expression in human Hep2 cells at 50 ug/ml incubated for 24 hrs by real-time PCR method; type: functional, cell-based; conditions: HEp-2; summary of the method: as §2
HEp-2 [25] = experiment: Increase in TRAIL-R2 protein expression in human Hep2 cells at 50 ug/ml incubated for 24 hrs by protein array method; type: functional, cell-based
HEp-2 [26] = experiment: Increase in TRAIL-R1 protein expression in human Hep2 cells at 50 ug/ml incubated for 24 hrs by protein array method; type: functional, cell-based
HEp-2 [27] = experiment: Increase in FADD protein expression in human Hep2 cells at 50 ug/ml incubated for 24 hrs by protein array method; type: functional, cell-based
HEp-2 [28] = experiment: Increase in Fas/TNFRSF6 protein expression in human Hep2 cells at 50 ug/ml incubated for 24 hrs by protein array method; type: functional, cell-based
HEp-2 [29] = experiment: Increase in caspase-8 levels in human Hep2 cells at 50 ug/ml incubated for 24 hrs by protein array method; type: functional, cell-based
HEp-2 [30] = experiment: Reduction in pro-caspase-3 levels in human Hep2 cells at 50 ug/ml incubated for 24 hrs by protein array method; type: functional, cell-based
HEp-2 [31] = experiment: Increase in cleaved-caspase-3 levels in human Hep2 cells at 50 ug/ml incubated for 24 hrs by protein array method; type: functional, cell-based
HEp-2 [32] = experiment: Reduction in XIAP levels in human Hep2 cells at 50 ug/ml incubated for 24 hrs by protein array method; type: functional, cell-based
HEp-2 [33] = experiment: Reduction in c-IAP1 levels in human Hep2 cells at 50 ug/ml incubated for 24 hrs by protein array method; type: functional, cell-based
HEp-2 [34] = experiment: Reduction in c-IAP2 levels in human Hep2 cells at 50 ug/ml incubated for 24 hrs by protein array method; type: functional, cell-based
HEp-2 [35] = experiment: Reduction in livin protein levels in human Hep2 cells at 50 ug/ml incubated for 24 hrs by protein array method; type: functional, cell-based
HEp-2 [36] = experiment: Reduction in survivin protein levels in human Hep2 cells at 50 ug/ml incubated for 24 hrs by protein array method; type: functional, cell-based
HEp-2 [37] = experiment: Reduction in HSP27 protein levels in human Hep2 cells at 50 ug/ml incubated for 24 hrs by protein array method; type: functional, cell-based
HEp-2 [38] = experiment: Reduction in HSP70 protein levels in human Hep2 cells at 50 ug/ml incubated for 24 hrs by protein array method; type: functional, cell-based
HEp-2 [39] = experiment: Induction of apoptosis in human Hep2 cells assessed as increase in p53 S15/S46/S392 phosphorylation level at 50 ug/ml incubated for 24 hrs by protein array method; type: functional, cell-based

| SMILES | viability at 12.5 µg/mL (THP-1 [1]) [%] | viability at 25 µg/mL (THP-1 [2]) [%] | viability at 50 µg/mL (THP-1 [3]) [%] | viability at 12.5 µg/mL [4] [%] | viability at 25 µg/mL [5] [%] | viability at 50 µg/mL [6] [%] | viability at 12.5 µg/mL [7] [%] | viability at 25 µg/mL [8] [%] | viability at 50 µg/mL [9] [%] | Activity (HCT-8 [10]) [%] | Activity (HCT-8 [11]) [%] | Activity (HCT-8 [12]) [%] | Activity (HCT-8 [13]) [%] | Activity (HEp-2 [14]) | Activity (HEp-2 [15]) [%] | Activity (HEp-2 [16]) [%] | Activity (HEp-2 [17]) [%] | Activity (HEp-2 [18]) [%] | Activity (HEp-2 [19]) [%] | Activity (HEp-2 [20]) [%] | other results |
| --- | --- | --- | --- | --- | --- | --- | --- | --- | --- | --- | --- | --- | --- | --- | --- | --- | --- | --- | --- | --- | --- |
| Cn1cc(C(=O)NC(=S)Nc2ccccc2I)cn1 | 100 | 84 | 31.3 | 100 | 100 | 91.8 | 100 | 100 | 90 | 2.49 | 2.01 | 3.75 | 91.8 | Dose-dependent effect | 76.4 | 67.6 | 21.88 | 18.14 | 6.86 | 15.92 | Activity [21]: Active; Activity [22]: Active; Activity [23]: Active; Activity [24]: Active |
| Cn1cc(C(=O)NC(=S)Nc2ccc(Br)cc2)cn1 | 100 | 72.9 | 37 | 100 | 100 | 91.7 | 100 | 100 | 90 | 1.73 | 2.78 | 3.83 | 91.7 | Dose-dependent effect | 75.28 | 67.63 | 16.97 | 22.6 | 9.91 | 18.75 | Activity [21]: Active; Activity [22]: Active; Activity [23]: Active; Activity [24]: Active |
| Cc1cs/c(=N\C(=O)c2cnn(C)c2)n1-c1ccc(I)cc1 | 99 | 86.9 | 37.2 | 100 | 100 | 91.8 | 100 | 100 | 90 | 1.41 | 2.91 | 3.89 | 91.8 | Dose-dependent effect | 66.94 | 50.7 | 23.56 | 27.45 | 9.07 | 25.92 | Activity (HEp-2 [25]): Active; Activity (HEp-2 [26]): Active; Activity (HEp-2 [27]): Active; Activity (HEp-2 [28]): Active; Activity (HEp-2 [29]): Active; Activity (HEp-2 [30]): Active; Activity (HEp-2 [31]): Active; Activity (HEp-2 [32]): Active; Activity (HEp-2 [33]): Active; Activity (HEp-2 [34]): Active; Activity (HEp-2 [35]): Active; Activity (HEp-2 [36]): Active; Activity (HEp-2 [37]): Active; Activity (HEp-2 [38]): Active; Activity (HEp-2 [39]): Active; Activity [21]: Active; Activity [22]: Active; Activity [23]: Active; Activity [24]: Active |
| Cn1cc(C(=O)/N=C2\SCC(C)(O)N2c2ccc(Br)cc2)cn1 (centres undefined) | 95 | 67.4 | 33.9 | 98 | 95 | 85.7 | 100 | 92 | 91 | 1.34 | 6.22 | 6.76 | 85.7 | Dose-dependent effect | 62.35 | 37.33 | 19.2 | 28.71 | 19.88 | 39.46 | Activity [21]: Active; Activity [22]: Active; Activity [23]: Active; Activity [24]: Active |
| Cn1cc(C(=O)NC(=S)Nc2ccc(I)cc2)cn1 | 100 | 79.3 | 35.2 | 100 | 100 | 93.3 | 100 | 100 | 93 | 1.25 | 2.31 | 3.1 | 93.3 | Dose-dependent effect | 71.62 | 74.24 | 17.26 | 24.79 | 11.98 | 15.88 | Activity [21]: Active; Activity [22]: Active; Activity [23]: Active; Activity [24]: Active |
| Cc1cs/c(=N\C(=O)c2cnn(C)c2)n1-c1ccc(Br)cc1 | 97 | 87.6 | 41.6 | 100 | 97 | 89.4 | 100 | 95 | 85 | 2.66 | 4.47 | 3.44 | 89.4 | Dose-dependent effect | 74.24 | 63.34 | 21.45 | 24.2 | 7.76 | 19.45 | Activity [21]: Active; Activity [22]: Active; Activity [23]: Active; Activity [24]: Active |
